Experimental data reported in ChEMBL document CHEMBL1250467, “Design, synthesis, and anticonvulsant activity of new N-Mannich bases derived from spirosuccinimides and spirohydantoins” (Bioorg Med Chem, 2010).
The source made the active and inactive calls. No cut-off for these calls is given here.

Experiments:
Mus musculus [1] = experiment: Neurotoxicity in ip dosed CF1 albino mouse assessed as dose required to cause toxicity after 0.5 hrs by rotarod test; assay type: organism-based; conditions: in vivo
Summary of the method: (§1)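 Male CF-1 mice; compounds suspended in 0.5% methylcellulose/water and injected ip at 30, 100 and 300 mg/kg. MES, scPTZ (pentylenetetrazole 85 mg/kg sc at the test time) and rotarod neurotoxicity were scored at 0.5 and 4 h. Value is the lowest dose active or toxic in half or more of the animals; signs such as ataxia or tremor were recorded.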

Mus musculus [2] = experiment: Anticonvulsant activity in CF1 albino mouse assessed as protection against maximal electroshock-induced seizures at 300 mg/kg, ip after 0.5 hrs; assay type: functional, organism-based; parameters: dose 300 mg/kg; summary of the method: as §1
Mus musculus [3] = experiment: Anticonvulsant activity in ip dosed CF1 albino mouse assessed as dose required to protect against maximal electroshock-induced seizures after 4 hrs; assay type: functional; summary of the method: as §1
Mus musculus [4] = experiment: Anticonvulsant activity in CF1 albino mouse assessed as protection against subcutaneous pentylenetetrazole-induced seizures at 300 mg/kg, ip after 0.5 hrs; assay type: functional, organism-based; parameters: dose 300 mg/kg; summary of the method: as §1
Mus musculus [5] = experiment: Anticonvulsant activity in CF1 albino mouse assessed as protection against subcutaneous pentylenetetrazole-induced seizures at 300 mg/kg, ip after 4 hrs; assay type: functional, organism-based; parameters: dose 300 mg/kg; summary of the method: as §1
Mus musculus [6] = experiment: Neurotoxicity in ip dosed CF1 albino mouse assessed as dose required to cause toxicity after 4 hrs by rotarod test; assay type: organism-based; conditions: in vivo; summary of the method: as §1
Rattus norvegicus [7] = experiment: Anticonvulsant activity in Sprague-Dawley rat assessed as protection against maximal electroshock-induced seizures at 30 mg/kg po after 0.25 hrs; assay type: functional
Summary of the method: (§2)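 Male Sprague–Dawley rats, four per group, given 30 mg/kg orally as a 0.5% methylcellulose/water suspension. MES protection scored at 0.25, 0.5, 1, 2 and 4 h after dosing, motor impairment checked in parallel; data are the number of the four rats protected.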

Rattus norvegicus [8] = experiment: Anticonvulsant activity in Sprague-Dawley rat assessed as protection against maximal electroshock-induced seizures at 30 mg/kg po after 0.5 hrs; assay type: functional; summary of the method: as §2
Rattus norvegicus [9] = experiment: Anticonvulsant activity in Sprague-Dawley rat assessed as protection against maximal electroshock-induced seizures at 30 mg/kg po after 1 hr; assay type: functional; summary of the method: as §2
Rattus norvegicus [10] = experiment: Anticonvulsant activity in Sprague-Dawley rat assessed as protection against maximal electroshock-induced seizures at 30 mg/kg po after 2 hrs; assay type: functional; summary of the method: as §2
Rattus norvegicus [11] = experiment: Anticonvulsant activity in Sprague-Dawley rat assessed as protection against maximal electroshock-induced seizures at 30 mg/kg po after 4 hrs; assay type: functional; summary of the method: as §2
Rattus norvegicus [12] = experiment: Anticonvulsant activity in po dosed Sprague-Dawley rat assessed as time required to peak protection against seizures; assay type: functional
Rattus norvegicus [13] = experiment: Anticonvulsant activity in po dosed Sprague-Dawley rat assessed as protection against maximal electroshock-induced seizures; assay type: functional
Summary of the method: (§3)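 Male Sprague–Dawley rats dosed orally (0.5% methylcellulose/water suspension), groups of eight, tested at the previously estimated time of peak effect. Doses varied until at least three points lay in the 10–90% range of protection (MES, scPTZ) or minimal rotarod neurotoxicity. ED50/TD50 with 95% confidence intervals came from regression; PI = TD50/ED50.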

[14] = Neurotoxicity in po dosed Sprague-Dawley rat by rotarod test; assay type: toxicity, organism-based; conditions: in vivo; summary of the method: as §3
Rattus norvegicus [15] = species on record: Rattus norvegicus; experiment: Protection index, ratio of TD50 for Sprague-Dawley rat by rotarod test to ED50 for Sprague-Dawley rat by maximal electroshock test; assay type: functional; summary of the method: as §3
[16] = Displacement of [3H]batrachotoxin from neurotoxin site 2 of voltage-gated sodium channel in rat forebrain tissue
Mus musculus [17] = experiment: Anticonvulsant activity in ip dosed CF1 albino mouse assessed as dose required to protect against maximal electroshock-induced seizures after 0.5 hrs; assay type: functional; summary of the method: as §1
Mus musculus [18] = experiment: Anticonvulsant activity in ip dosed CF1 albino mouse assessed as dose required to protect against subcutaneous pentylenetetrazole-induced seizures after 0.5 hrs; assay type: functional; summary of the method: as §1
Mus musculus [19] = experiment: Anticonvulsant activity in ip dosed CF1 albino mouse assessed as dose required to protect against subcutaneous pentylenetetrazole-induced seizures after 4 hrs; assay type: functional; summary of the method: as §1
Mus musculus [20] = experiment: Neurotoxicity in CF1 albino mouse at 300 mg/kg, ip after 4 hrs by rotarod test; assay type: toxicity, organism-based; parameters: dose 300 mg/kg, route intraperitoneal; conditions: in vivo; summary of the method: as §1
Rattus norvegicus [21] = experiment: Anticonvulsant activity in po dosed Sprague-Dawley rat assessed as protection against subcutaneous pentylenetetrazole-induced seizures; assay type: functional; summary of the method: as §3
Mus musculus [22] = experiment: Anticonvulsant activity in CF1 albino mouse assessed as protection against maximal electroshock-induced seizures at 300 mg/kg, ip after 4 hrs; assay type: functional, organism-based; parameters: dose 300 mg/kg; summary of the method: as §1
Mus musculus [23] = experiment: Anticonvulsant activity in CF1 albino mouse assessed as protection against electrically-induced seizure at 100 mg/kg, ip after 0.25 hrs by 6Hz psychomotor seizure test; assay type: functional, organism-based; parameters: dose 100 mg/kg
Summary of the method: (§4)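 Male CF-1 mice, compound suspended in 0.5% methylcellulose/water, given ip at 100 mg/kg; four mice per time point (0.25, 0.5, 1, 2, 4 h). Corneal stimulation with 0.2 ms monopolar rectangular pulses at 6 Hz for 3 s from a constant-current device, mice manually restrained. A mouse counted as protected if normal exploratory behaviour resumed within 10 s; motor impairment was noted alongside.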

Mus musculus [24] = experiment: Anticonvulsant activity in CF1 albino mouse assessed as protection against electrically-induced seizure at 100 mg/kg, ip after 0.5 hrs by 6Hz psychomotor seizure test; assay type: functional, organism-based; parameters: dose 100 mg/kg; summary of the method: as §4
Mus musculus [25] = experiment: Anticonvulsant activity in CF1 albino mouse assessed as protection against electrically-induced seizure at 100 mg/kg, ip after 1 hr by 6Hz psychomotor seizure test; assay type: functional; summary of the method: as §4
Mus musculus [26] = experiment: Anticonvulsant activity in CF1 albino mouse assessed as protection against electrically-induced seizure at 100 mg/kg, ip after 2 hrs by 6Hz psychomotor seizure test; assay type: functional, organism-based; parameters: dose 100 mg/kg; summary of the method: as §4
Mus musculus [27] = experiment: Anticonvulsant activity in CF1 albino mouse assessed as protection against electrically-induced seizure at 100 mg/kg, ip after 4 hrs by 6Hz psychomotor seizure test; assay type: functional; conditions: route intraperitoneal; summary of the method: as §4
Rattus norvegicus [28] = experiment: Anticonvulsant activity in Sprague-Dawley rat assessed as protection against pilocarpine-induced status epilepticus at 600 mg/kg, ip measured after clonus of one of the fore limbs seizure stage; assay type: functional, organism-based; parameters: dose 600 mg/kg
Summary of the method: (§5)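 Male Sprague–Dawley rats (150–180 g) received compound ip at 600 mg/kg, then a challenge dose of pilocarpine. Seizure severity graded on the Racine scale; rats were scored as protected or not, and body weight change was taken 24 h after the first stage III seizure.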

Rattus norvegicus [29] = experiment: Anticonvulsant activity in Sprague-Dawley rat assessed as protection against pilocarpine-induced status epilepticus at 600 mg/kg, ip; assay type: functional, organism-based; parameters: dose 600 mg/kg; summary of the method: as §5
Rattus norvegicus [30] = experiment: Toxicity in Sprague-Dawley rat assessed as change in body weight at 600 mg/kg, ip measured after 24 hrs of clonus of one of the fore limbs seizure stage in protected rat; assay type: organism-based; parameters: dose 600 mg/kg, route intraperitoneal; conditions: in vivo; summary of the method: as §5
Rattus norvegicus [31] = experiment: Toxicity in Sprague-Dawley rat assessed as change in body weight at 600 mg/kg, ip measured after 24 hrs of clonus of one of the fore limbs seizure stage in non-protected rat; assay type: organism-based; parameters: dose 600 mg/kg, route intraperitoneal; conditions: in vivo; summary of the method: as §5
Mus musculus [32] = experiment: Neurotoxicity in CF1 albino mouse at 300 mg/kg, ip after 0.5 hrs by rotarod test; assay type: toxicity, organism-based; parameters: dose 300 mg/kg, route intraperitoneal; conditions: in vivo; summary of the method: as §1
Rattus norvegicus [33] = experiment: Anticonvulsant activity in Sprague-Dawley rat assessed as protection against subcutaneous pentylenetetrazole-induced seizures at 50 mg/kg po after 0.25 hrs; assay type: functional, organism-based; parameters: dose 50 mg/kg
Summary of the method: (§6)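 Oral fixed dose of 50 mg/kg in male Sprague–Dawley rats (0.5% methylcellulose/water suspension), four rats per group. Pentylenetetrazole 70 mg/kg given sc at each test time (0.25, 0.5, 1, 2, 4 h); protection from clonic seizures counted per four rats, with motor impairment studied in parallel.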

Rattus norvegicus [34] = experiment: Anticonvulsant activity in Sprague-Dawley rat assessed as protection against subcutaneous pentylenetetrazole-induced seizures at 50 mg/kg po after 0.5 hrs; assay type: functional; summary of the method: as §6
Rattus norvegicus [35] = experiment: Anticonvulsant activity in Sprague-Dawley rat assessed as protection against subcutaneous pentylenetetrazole-induced seizures at 50 mg/kg po after 1 hr; assay type: functional; summary of the method: as §6
Rattus norvegicus [36] = experiment: Anticonvulsant activity in Sprague-Dawley rat assessed as protection against subcutaneous pentylenetetrazole-induced seizures at 50 mg/kg po after 2 hrs; assay type: functional; summary of the method: as §6
Rattus norvegicus [37] = experiment: Anticonvulsant activity in Sprague-Dawley rat assessed as protection against subcutaneous pentylenetetrazole-induced seizures at 50 mg/kg po after 4 hrs; assay type: functional; summary of the method: as §6

Structure (SMILES) | Activity (Mus musculus [1]) [mg/kg] | Activity (Mus musculus [2]) | Activity (Mus musculus [3]) [mg/kg] | Activity (Mus musculus [4]) | Activity (Mus musculus [5]) | Activity (Rattus norvegicus [7]) | Activity (Rattus norvegicus [8]) | Activity (Rattus norvegicus [9]) [%] | Activity (Rattus norvegicus [10]) [%] | Activity (Rattus norvegicus [11]) [%] | Time (Rattus norvegicus [12]) [h] | ED50 (Rattus norvegicus [13]) [mg/kg] | TD50 [14] [mg/kg] | PI (Rattus norvegicus [15]) | Activity (Mus musculus [20]) | Activity (Mus musculus [22]) | also measured
O=C1NC2(CCc3ccccc3C2)C(=O)N1CN1CCN(c2ccccc2)CC1 (configuration not stated) | 300 | inactive | 30 | inactive | inactive | 25% | 50% | 50 | 100 | 100 | 6 | 1.88 | > 500 | >256.78 | – | – | Activity (Mus musculus [6]): 300 mg/kg; IC50 ([16]; read-out: IC50): 9.35 µM
O=C1CC2(CCc3ccccc3C2)C(=O)N1CCN1CCN(c2cccc(Cl)c2)CC1 (configuration not stated) | – | – | – | – | – | – | – | – | – | – | – | 23 | – | 2.6 | – | – | –
O=C1NC2(CCc3ccccc3C2)C(=O)N1CN1CCOCC1 (configuration not stated) | 100 | – | 30 | – | – | inactive | 25% | 50 | 75 | 100 | 6 | 10.7 | 400 | >37.55 | Non-toxic | – | Activity (Mus musculus [17]): 30 mg/kg; Activity (Mus musculus [18]): 100 mg/kg; Activity (Mus musculus [19]): 100 mg/kg; ED50 (Rattus norvegicus [21]): > 250 mg/kg; IC50 [16]: Not Active
O=C1CC2(CCc3ccccc3C2)C(=O)N1CN1CCN(c2ccccc2F)CC1 (configuration not stated) | 300 | inactive | – | inactive | inactive | – | – | – | – | – | – | – | – | – | Non-toxic | inactive | –
O=C1CC2(CCc3ccccc3C2)C(=O)N1CN1CCN(c2cccc(Cl)c2)CC1 (configuration not stated) | 300 | – | 100 | inactive | inactive | inactive | inactive | 25 | 50 | 50 | 6 | 19.6 | > 500 | 25.55 | Non-toxic | – | Activity (Mus musculus [17]): 300 mg/kg; Activity (Mus musculus [23]): inactive; Activity (Mus musculus [24]): inactive; Activity (Mus musculus [25]): inactive; Activity (Mus musculus [26]): inactive; Activity (Mus musculus [27]): 50%; Activity (Rattus norvegicus [28]): inactive; Activity (Rattus norvegicus [29]): inactive; Activity (Rattus norvegicus [30]): Non-toxic; Activity (Rattus norvegicus [31]): 20.6 g; IC50 ([16]; read-out: IC50): 2.45 µM
O=C1NC2(CCc3ccccc3C2)C(=O)N1CN1CCN(c2ccc(F)cc2)CC1 (configuration not stated) | 30 | inactive | – | inactive | inactive | – | – | – | – | – | – | – | – | – | – | inactive | Activity (Mus musculus [6]): 30 mg/kg
CCC1(C)CC(=O)NC1=O (configuration not stated) [ETHOSUXIMIDE] | – | inactive | – | – | – | – | – | – | – | – | – | > 500 | > 500 | >2.99 | Non-toxic | inactive | Activity (Mus musculus [18]): 100 mg/kg; Activity (Mus musculus [19]): 300 mg/kg; Activity (Mus musculus [32]): Non-toxic; Activity (Rattus norvegicus [33]): inactive; Activity (Rattus norvegicus [34]): 50%; Activity (Rattus norvegicus [35]): 25%; Activity (Rattus norvegicus [36]): 25%; Activity (Rattus norvegicus [37]): inactive; ED50 (Rattus norvegicus [21]): 167 mg/kg
